Measurements from different studies.
Target: Calcium/calmodulin-dependent protein kinase type 1 (CAMK1, Homo sapiens, UniProt Q14012)

| SMILES | assay | conditions | remaining binding |
| --- | --- | --- | --- |
| c1cnn2ncc(-c3ccnc(N4CCC45COC5)n3)c2c1 | binding | 1 µM | 80% |
| C[C@@H](c1ccc(-n2cnc3c(N)ncnc32)cc1)N1CCc2nn(C)c(Cc3ccccc3)c2C1=O | binding, competition with immobilised ligand | 0.1 µM | 89% |
| CC1CCCN1c1nccc(-c2cnn3ncccc23)n1 (centres unmarked) | binding | 1 µM | 98% |
| C=CC(=O)N1CCC(C(=O)NCC(=O)N2CCN(c3nc(-c4cnc(N)nc4C(F)F)nc(N4CCOCC4)n3)CC2)CC1 | binding, competition with immobilised ligand | 1 µM | 86% |
| CO[C@H]1CC[C@H](CNc2ccc(S(=O)(=O)NC(=O)c3ccc(N4CCN(CC5=C(c6ccc(Cl)cc6)CC(C)(C)CC5)CC4)cc3Oc3cnc4[nH]ccc4c3)cc2[N+](=O)[O-])CC1 | cell-free assay, competition with immobilised ligand | 1 µM | 88% |
| O=C(c1ccc(Nc2ncc(Cl)c(-c3ccc(Cl)s3)n2)cc1)N1CCC(N2CCCC2)CC1 | binding, competition with immobilised ligand | 1 µM | 54% |
| CC1=C(C#N)C(c2ccc3c(c2)c(NC(=O)c2ccccc2C)nn3C)C(C#N)=C(C)N1 | cell-free assay, competition with immobilised ligand | 1 µM | 98% |
| N[C@@H]1CCN(c2nccc(-c3cnn4ncccc34)n2)C1 | binding | 1 µM | 100% |
| CNC(=O)[C@@H]1CC[C@@H](n2c(-c3ccc4cnccc4c3)nc3ccc(C(=O)NCc4cccc(C(N)=O)c4)cc32)C1 | binding, competition with immobilised ligand | 1 µM | 99% |
| O=C(c1ccc(Nc2nccc(-c3cc4ccccc4s3)n2)cc1)N1CCC(N2CCCC2)CC1 | binding, competition with immobilised ligand | 1 µM | 71% |
| C[C@@H]1CCN(c2nccc(-c3cnn4ncccc34)n2)C1 | binding | 1 µM | 87% |
| COc1ncc2cc3ccccc3nc2c1C#N | cell-free assay, competition with immobilised ligand | 5 µM | 100% |
| CN(C)CC#Cc1ccc(OCCCc2sc(N3CCc4cccc(C(=O)Nc5nc6ccccc6s5)c4C3)nc2C(=O)O)c(F)c1 | cell-free assay, competition with immobilised ligand | 1 µM | 93% |
| F[C@@H]1CCN(c2nccc(-c3cnn4ncccc34)n2)C1 | binding | 1 µM | 100% |
| C[C@H](c1ccc(F)cc1)N(Cc1cccc(C(=O)O)c1)C(=O)c1cnc2ccccc2c1 | cell-free assay, competition with immobilised ligand | 1 µM | 100% |
| O=C(Nc1c[nH]nc1C(=O)NC1CCNCC1)c1cc(F)cc(F)c1 | binding, competition with immobilised ligand | 1 µM | 74% |
| CCCOc1ccc([C@H]2[C@H](C(=O)O)[C@@H](c3ccc4c(c3)OCO4)CN2CC(=O)Nc2c(CC)cccc2CC)cc1 | cell-free assay, competition with immobilised ligand | 1 µM | 93% |
| CN(C)c1nccc(-c2cnn3ncccc23)n1 | binding | 1 µM | 100% |
| Cn1cc(Cl)c2c(Oc3c(F)cc(Nc4cc(Cl)nc(N)n4)cc3F)ccnc21 | cell-free assay, competition with immobilised ligand | 0.1 µM | 100% |
| O=C(NCCCN1CCOCC1)c1ccc(Nc2nccc(-c3cc4ccccc4s3)n2)cc1 | binding, competition with immobilised ligand | 1 µM | 75% |
